According to article PMC12238405 (Communications Biology, 2025):
Entries after “also recorded” stand apart in the source; their conditions may differ. Like-named read-outs stand apart in the source and are kept apart here.

Legend:
THP-1 cells = assay: Macrophage; assay type: cell-based, human; settings: vs L. donovani DD8 intracellular amastigotes
[1] = test system: L. donovani MHOM/IN/80/DD8 intracellular amastigotes; assay: L. donovani MHOM/IN/80/DD8 intracellular amastigote assay; assay type: cell-based, Leishmania donovani; settings: for IC50: Leishmania donovani, THP-1, 96 h, read-out: IC50 (µM) [mean ± SD]
Procedure, shortened: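 THP-1 cells: 12,500/well, 25 ng/mL PMA, 24 h at 37 °C. PMA washed off; cells rested 48 h. Infected with metacyclic promastigotes from 7-day culture (host:parasite 1:2.5) for 24 h, then free parasites washed off. Test compound 80–0.004 μM (0.4% DMSO), 96 h. PFA fixation, SYBR green/CellMask stain. Infected cells normalized to 1 μM amphotericin B and 0.4% DMSO. Sigmoidal IC50, two independent experiments.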

[2] = test system: L. donovani DD8 promastigotes; assay: Determination of the cidal action of compounds; assay type: cell-based, Leishmania donovani; settings: after 24 h incubation
Procedure, shortened: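 DD8 promastigotes from two cultures in separate M199 media (N = 2) seeded at 5 × 10^5 parasites/mL. Test compound added; cell numbers counted at each time point. Absence of cells at a concentration was scored as cidal.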

[3] = test system: L. donovani DD8 promastigotes; assay: Selection of resistant parasites under increasing drug pressure; assay type: cell-based, Leishmania donovani
Procedure, shortened: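 DD8 promastigotes were cultured under gradually increasing concentrations of each drug, starting at a sublethal level, to select resistant strains. Resistance was confirmed with the promastigote viability assay.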

[4] = test system: Leishmania donovani promastigotes; settings: cited from earlier work
[5] = test system: L. donovani MHOM/SD/62/1S-CL2D, LdBOB intracellular amastigotes; assay: L. donovani MHOM/SD/62/1S-CL2D, LdBOB intracellular amastigote assay; assay type: cell-based, Leishmania donovani; settings: for IC50: Leishmania donovani, 72 h, read-out: IC50 (µM) [mean ± SD]; for fold difference in activity between L. donovani DD8 and LdBOB: intracellular amastigote 72 h assay; for Selectivity THP-1 cells: vs L. donovani LdBOB intracellular amastigotes, 72 h incubation
[6] = test system: amphotericin B resistant L. donovani DD8 promastigotes; assay: Activity on amphotericin B resistant parasites, promastigote assay; assay type: cell-based, Leishmania donovani
Procedure, shortened: (§1)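 Resistant DD8 promastigote lines were raised by culture under gradually increasing drug concentrations, starting sublethal. Resistant clones were then tested alongside the wild-type strain in the resazurin promastigote viability assay.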

[7] = Distribution coefficient estimation using chromatography; assay type: physicochemical; settings: pH 7.4
Procedure, shortened: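 LogD estimated at pH 7.4 by gradient HPLC, correlating retention against standards of known partition coefficient.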

[8] = test system: L. donovani DD8 promastigotes; assay: Time to kill assay; assay type: cell-based; settings: Leishmania donovani, read-out: IC50, time to kill, promastigotes
Procedure, shortened: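 Time-kill: DD8 promastigotes exposed to test compound for 24, 48, 72 or 96 h in the promastigote viability assay. 14-point concentration series from 40 µM top; IC50 calculated at each exposure time.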

[9] = test system: amphotericin B resistant L. donovani DD8 intracellular amastigotes; assay: Activity on amphotericin B resistant parasites, intracellular amastigote assay; assay type: cell-based, Leishmania donovani
Procedure, shortened: (§2)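 Drug-selected resistant DD8 promastigotes were used to infect PMA-differentiated THP-1 cells. Test compound activity was assessed in the intracellular amastigote assay and compared with the wild-type strain.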

[10] = test system: cytokines IL-10, IL-4, TGFβ, IFN-γ, IL-17 and TNFα; assay: Relative expression of cytokines by qPCR in hamster spleen and liver; assay type: in vivo, golden hamsters (Mesocricetus auratus); settings: for TGF-β expression: compared to untreated (UTG)
Procedure, shortened: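 Hamsters in chronic infection (~60 days) treated 10 consecutive days: vehicle (0.5% carboxymethyl cellulose, oral), GLU 50 mg/kg/day ip, or test compound. Spleen/liver RNA reverse-transcribed; TaqMan qPCR normalized to hamster microglobulin at equal cDNA input; water as negative control. Cycling: 50 °C 2 min, 95 °C 10 min, 40 × (95 °C 15 s, 60 °C 1 min).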

[11] = test system: L. infantum chagasi (MHOM/BR/1972/BH46); assay: In vivo L. infantum chagasi chronic hamster model, parasite load by qPCR; set-up: species or system golden hamsters (Mesocricetus auratus); settings: for average number of amastigotes in the liver / average number of amastigotes in the spleen: group average
[12] = test system: L. infantum chagasi (MHOM/BR/1972/BH46); assay: Histopathological analysis of hamster liver and spleen; assay type: in vivo, golden hamsters (Mesocricetus auratus); settings: infected hamsters, 10 mg/kg/day oral
[13] = test system: miltefosine resistant L. donovani DD8 intracellular amastigotes; assay: Activity on miltefosine resistant parasites, intracellular amastigote assay; assay type: cell-based, Leishmania donovani
Procedure, shortened: as §2

HEK-293 cells = assay: HEK-293 resazurin viability assay; assay type: cell-based, human; settings: vs L. donovani DD8 intracellular amastigotes, 96 h incubation
[14] = test system: miltefosine resistant L. donovani DD8 promastigotes; assay: Activity on miltefosine resistant parasites, promastigote assay; assay type: cell-based, Leishmania donovani
Procedure, shortened: as §1

[15] = test system: L. donovani DD8 intracellular amastigotes; assay: Time to kill assay; assay type: cell-based; settings: Leishmania donovani, 24 h, read-out: IC50, time to kill, intracellular amastigotes
Procedure, shortened: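 Intracellular L. donovani amastigotes were exposed to test compound for 24, 48 or 72 h, with amphotericin B and miltefosine as reference drugs. A 14-point concentration–response series started at 40 µM, and an IC50 was derived for each exposure time. Other conditions followed the paper's intracellular amastigote assay.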

[16] = test system: L. tropica, L. aethiopica, L. mexicana, L. panamensis and L. donovani; settings: read-out: EC50 values obtained for miltefosine; varied between species; cited from earlier work
L. donovani = settings: read-out: mean IC50; L. donovani DD8; cited from earlier work
[17] = L. donovani DD8 intracellular amastigote assay (96 h)
[18] = BZ1, BZ1-I 10 mg/kg/day oral, GLU 50 mg/kg/day i.p.
[19] = BZ1, BZ1-I 10 mg/kg/day oral, GLU 50 mg/kg/day i.p., 10 days

Compound | Selectivity THP-1 cells (THP-1 cells; 96 h incubation) | IC50 [1] | concentration at which no viable promastigotes were observed [2] | concentration withstood by resistant clones ([3]; after 428 days) | IC50 [5] | fold difference in activity between L. donovani DD8 and LdBOB [5] | Selectivity THP-1 cells [5] | activity against amphotericin B resistant strain compared to wild-type [6] | Selectivity THP-1 cells (THP-1 cells; 72 h incubation) | IC50 ([8]; 24 h) | IC50 ([8]; 48 h) | activity against amphotericin B resistant strain compared to wild-type [9] | TGF-β expression [10] | parasite burden reduction in spleen [11, 18] | average number of amastigotes in the liver [11, 19] | average number of amastigotes in the spleen [11, 19] | histopathological findings, liver [12] | histopathological findings, spleen [12] | activity against miltefosine resistant strain compared to wild-type [13] | Selectivity HEK-293 cells (HEK-293 cells) | other results
C[C@@H]1[C@H](O)[C@@H](C)/C=C/C=C/C=C/C=C/C=C/C=C/C=C/[C@H](O[C@@H]2O[C@H](C)[C@@H](O)[C@H](N)[C@@H]2O)C[C@@H]2O[C@](O)(C[C@@H](O)C[C@@H](O)[C@H](O)CC[C@@H](O)C[C@@H](O)CC(=O)O[C@H]1C)C[C@H](O)[C@H]2C(=O)O [Amphotericin B, reference compound] | 10.24 | 0.2 ± 0.02 µM | 0.33 µM | 0.42 µM | – | – | – | – | – | – | – | – | – | – | – | – | – | – | – | – | resistance generated [4]: 20 fold
CCOc1ccc(Nc2c3c(nc4ccccc24)CCC3)cc1 [BZ1, N-(4-Ethoxyphenyl)-2,3-dihydro-1H-cyclopenta[b]quinolin-9-amine] | >33.89 | 0.59 ± 0.13 µM | 6.66 µM | 11 µM | 4.4 ± 0.12 µM | 5 fold | >11.76 | no significant difference | >25.64 | 4310 ± 220 nM | 2370 ± 740 nM | no significant difference | significantly downregulated; also recorded: decreased expression of TGF-β | 98.56% | 3020 g⁻¹ | 25400 g⁻¹ | inflammatory nodules in the hepatic parenchyma, lymph histiocytic inflammatory infiltrate in the portal space forming nodules | increase of macrophages in the red pulp forming nodular aggregates and granulomas | no significant difference | > 33 | chromatographic logD [7]: 5; fold greater activity than miltefosine [1, 17]: 5 fold; fold lower in vitro activity than amphotericin B [1, 17]: ~ 3 fold; TNF-α expression ([10]; compared to GLU and untreated, liver and spleen samples): significant downregulation; IL-4 expression ([10]; compared to untreated, spleen and liver samples): significantly downregulated; IL-17 expression ([10]; liver samples, compared to GLU): significant downregulation; in vivo toxicity in the hamster VL model ([11]; 10 mg/kg/day oral, 10 days): does not exhibit in vivo toxicity; activity against miltefosine resistant strain compared to wild-type [14]: no significant difference
c1ccc(Oc2ccc(Nc3c4c(nc5ccccc35)CCC4)cc2)cc1 [BZ1-I, N-(4-phenoxyphenyl)-1H,2H,3H-cyclopenta[b]quinolin-9-amine] | >49.12 | 0.4 ± 0.38 µM | 1.66 µM | – | 4.26 ± 0.24 µM | 10 fold | >11.49 | no significant difference | >44.44 | 3080 ± 1110 nM | 690 ± 350 nM | no significant difference | decreased expression of TGF-β | 99.95% | 120 g⁻¹ | 162 g⁻¹ | mild inflammatory infiltrate in the portal space and nodules in the parenchyma with the presence of giant cells | evident increase in macrophages in the red pulp with the formation of nodules | no significant difference | >24.11 | fold greater activity compared to the GLU treatment group ([11]; 10 mg/kg/day oral vs GLU 50 mg/kg/day i.p.): ~ 21 fold; concentration withstood by resistant clones ([3]; after 210 days): 5.5 µM; IC50 [15]: 4840 ± 830 nM; activity against miltefosine resistant strain compared to wild-type [14]: no significant difference
CCCCCCCCCCCCCCCCOP(=O)([O-])OCC[N+](C)(C)C [Miltefosine, miltefosine, reference compound] | >7.87 | 2.54 ± 0.57 µM | 6.66 µM | 40 µM | – | – | – | – | – | – | – | – | – | – | – | – | – | – | – | 15.66 | Selectivity THP-1 cells (THP-1 cells; 96 h incubation, listed as miltefosine): 7.87; EC50 [16]: 2630 to 10600 nM
NC[C@@H]1O[C@H](O[C@H]2[C@@H](O)[C@H](O[C@@H]3[C@@H](O)[C@H](N)C[C@H](N)[C@H]3O[C@H]3O[C@H](CO)[C@@H](O)[C@H](O)[C@H]3N)O[C@@H]2CO)[C@H](N)[C@@H](O)[C@@H]1O [Paromomycin] | – | – | – | – | – | – | – | – | – | – | – | – | – | – | – | – | – | – | – | – | IC50 (L. donovani): 158000 to 166000 nM
Meglumine Antimoniate [reference compound] | – | – | – | – | – | – | – | – | – | – | – | – | – | 99.21% | 2530 g⁻¹ | 12200 g⁻¹ | – | – | – | – | INF-γ expression ([10]; spleen samples): significant difference; also recorded: increased INF-γ (Th1) expression; parasite burden reduction in liver [11, 18]: 98.79%
